Measured values taken from ChEMBL document CHEMBL5058577, “EUbOPEN Chemogenomics Library 2 (Multiplex)” (2022).

Tested on: Fibroblast
Assay: Multiplex assay against human fibroblast
Format: toxicity, cell-based
Method in brief: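 Tubulin, mitochondrial-mass and membrane-permeability phenotypes are per cents of healthy-nucleus cells. Cells were gated by CellPathfinder machine learning into Hoechst high-intensity objects or normal cells, normal cells into healthy, pyknosed or fragmented nuclei, and pyknosed cells into mitotic or apoptotic. Before that, live cells stained at seeding with Hoechst33342, BioTracker Green Microtubule Cytoskeleton Dye, MitoTracker Red and Annexin V Alexa Fluor 680 were imaged on a CQ1 microscope at 37°C and 5% CO2 after compound addition.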

[1] = 12 h, 1 µM, compound concentration 1 uM, replicate 1
[2] = 12 h, 1 µM, compound concentration 1 uM, replicate 2
[3] = 12 h, 10 µM, compound concentration 10 uM, replicate 1
[4] = 12 h, 10 µM, compound concentration 10 uM, replicate 2
[5] = 24 h, 1 µM, compound concentration 1 uM, replicate 1
[6] = 24 h, 1 µM, compound concentration 1 uM, replicate 2
[7] = 24 h, 10 µM, compound concentration 10 uM, replicate 1
[8] = 24 h, 10 µM, compound concentration 10 uM, replicate 2
[9] = 48 h, 1 µM, compound concentration 1 uM, replicate 1
[10] = 48 h, 1 µM, compound concentration 1 uM, replicate 2
[11] = 48 h, 10 µM, compound concentration 10 uM, replicate 1
[12] = 48 h, 10 µM, compound concentration 10 uM, replicate 2

O=C1[C@H](Cc2ccc(O)cc2)N2C(=O)CCN(C(=O)NCc3ccccc3)[C@H]2CN1Cc1cccc2ccccc12
Population Apoptotic (%) [1]: 32%
Population Fragmented Nuclei (%) [1]: 18%
Population Healthy Nuclei (%) [1]: 57%
Population Hoechst High Intensity Objects (%) [1]: 3%
Population Membrane Permeable-Phenotype (%) [1]: 0%
Population Mitochondria Different-Phenotype (%) [1]: 11%
Population Mitotic Cells (%) [1]: 67%
Population Normal (%) [1]: 96%
Population Pyknosed Nuclei (%) [1]: 24%
Population Tubulin-Different-Phenotype (%) [1]: 47%
Total Cell Count [1]: 160
Population Apoptotic (%) [2]: 30%
Population Fragmented Nuclei (%) [2]: 27%
Population Healthy Nuclei (%) [2]: 45%
Population Hoechst High Intensity Objects (%) [2]: 2%
Population Membrane Permeable-Phenotype (%) [2]: 5%
Population Mitochondria Different-Phenotype (%) [2]: 13%
Population Mitotic Cells (%) [2]: 69%
Population Normal (%) [2]: 97%
Population Pyknosed Nuclei (%) [2]: 26%
Population Tubulin-Different-Phenotype (%) [2]: 58%
Total Cell Count [2]: 152
Population Apoptotic (%) [3]: 35%
Population Fragmented Nuclei (%) [3]: 18%
Population Healthy Nuclei (%) [3]: 58%
Population Hoechst High Intensity Objects (%) [3]: 8%
Population Membrane Permeable-Phenotype (%) [3]: 0%
Population Mitochondria Different-Phenotype (%) [3]: 24%
Population Mitotic Cells (%) [3]: 64%
Population Normal (%) [3]: 91%
Population Pyknosed Nuclei (%) [3]: 23%
Population Tubulin-Different-Phenotype (%) [3]: 84%
Total Cell Count [3]: 146
Population Apoptotic (%) [4]: 45%
Population Fragmented Nuclei (%) [4]: 23%
Population Healthy Nuclei (%) [4]: 45%
Population Hoechst High Intensity Objects (%) [4]: 9%
Population Membrane Permeable-Phenotype (%) [4]: 8%
Population Mitochondria Different-Phenotype (%) [4]: 15%
Population Mitotic Cells (%) [4]: 55%
Population Normal (%) [4]: 90%
Population Pyknosed Nuclei (%) [4]: 30%
Population Tubulin-Different-Phenotype (%) [4]: 83%
Total Cell Count [4]: 144
Population Apoptotic (%) [5]: 42%
Population Fragmented Nuclei (%) [5]: 16%
Population Healthy Nuclei (%) [5]: 62%
Population Hoechst High Intensity Objects (%) [5]: 3%
Population Membrane Permeable-Phenotype (%) [5]: 3%
Population Mitochondria Different-Phenotype (%) [5]: 7%
Population Mitotic Cells (%) [5]: 57%
Population Normal (%) [5]: 96%
Population Pyknosed Nuclei (%) [5]: 21%
Population Tubulin-Different-Phenotype (%) [5]: 49%
Total Cell Count [5]: 158
Population Apoptotic (%) [6]: 28%
Population Fragmented Nuclei (%) [6]: 30%
Population Healthy Nuclei (%) [6]: 47%
Population Hoechst High Intensity Objects (%) [6]: 2%
Population Membrane Permeable-Phenotype (%) [6]: 7%
Population Mitochondria Different-Phenotype (%) [6]: 8%
Population Mitotic Cells (%) [6]: 71%
Population Normal (%) [6]: 97%
Population Pyknosed Nuclei (%) [6]: 22%
Population Tubulin-Different-Phenotype (%) [6]: 58%
Total Cell Count [6]: 147
Population Apoptotic (%) [7]: 44%
Population Fragmented Nuclei (%) [7]: 15%
Population Healthy Nuclei (%) [7]: 62%
Population Hoechst High Intensity Objects (%) [7]: 10%
Population Membrane Permeable-Phenotype (%) [7]: 1%
Population Mitochondria Different-Phenotype (%) [7]: 44%
Population Mitotic Cells (%) [7]: 55%
Population Normal (%) [7]: 89%
Population Pyknosed Nuclei (%) [7]: 21%
Population Tubulin-Different-Phenotype (%) [7]: 83%
Total Cell Count [7]: 141
Population Apoptotic (%) [8]: 64%
Population Fragmented Nuclei (%) [8]: 25%
Population Healthy Nuclei (%) [8]: 47%
Population Hoechst High Intensity Objects (%) [8]: 7%
Population Membrane Permeable-Phenotype (%) [8]: 13%
Population Mitochondria Different-Phenotype (%) [8]: 21%
Population Mitotic Cells (%) [8]: 35%
Population Normal (%) [8]: 92%
Population Pyknosed Nuclei (%) [8]: 26%
Total Cell Count [8]: 137
Population Apoptotic (%) [9]: 62%
Population Fragmented Nuclei (%) [9]: 22%
Population Healthy Nuclei (%) [9]: 59%
Population Hoechst High Intensity Objects (%) [9]: 7%
Population Membrane Permeable-Phenotype (%) [9]: 2%
Population Mitochondria Different-Phenotype (%) [9]: 7%
Population Mitotic Cells (%) [9]: 37%
Population Normal (%) [9]: 92%
Population Pyknosed Nuclei (%) [9]: 17%
Population Tubulin-Different-Phenotype (%) [9]: 54%
Total Cell Count [9]: 164
Population Apoptotic (%) [10]: 54%
Population Fragmented Nuclei (%) [10]: 37%
Population Healthy Nuclei (%) [10]: 45%
Population Hoechst High Intensity Objects (%) [10]: 5%
Population Membrane Permeable-Phenotype (%) [10]: 5%
Population Mitochondria Different-Phenotype (%) [10]: 6%
Population Mitotic Cells (%) [10]: 45%
Population Normal (%) [10]: 94%
Population Tubulin-Different-Phenotype (%) [10]: 48%
Total Cell Count [10]: 135
Population Apoptotic (%) [11]: 85%
Population Fragmented Nuclei (%) [11]: 21%
Population Healthy Nuclei (%) [11]: 58%
Population Hoechst High Intensity Objects (%) [11]: 15%
Population Membrane Permeable-Phenotype (%) [11]: 0%
Population Mitochondria Different-Phenotype (%) [11]: 50%
Population Mitotic Cells (%) [11]: 14%
Population Normal (%) [11]: 84%
Population Pyknosed Nuclei (%) [11]: 20%
Population Tubulin-Different-Phenotype (%) [11]: 85%
Total Cell Count [11]: 124
Population Apoptotic (%) [12]: 66%
Population Fragmented Nuclei (%) [12]: 32%
Population Healthy Nuclei (%) [12]: 53%
Population Hoechst High Intensity Objects (%) [12]: 10%
Population Membrane Permeable-Phenotype (%) [12]: 5%
Population Mitochondria Different-Phenotype (%) [12]: 38%
Population Mitotic Cells (%) [12]: 33%
Population Normal (%) [12]: 89%
Population Pyknosed Nuclei (%) [12]: 14%
Population Tubulin-Different-Phenotype (%) [12]: 94%
Total Cell Count [12]: 119
